Test results: ChEMBL document CHEMBL1137710, “Synthesis and in vitro antitumor activity of new quinoxaline derivatives” (2009)

How the values were obtained:
Type in all cases: functional
[1] = system: K562; experiment: Growth inhibition of human K562 cells after 48 hrs by sulforhodamine B assay; conditions: K562, 48 h; for TGI: read-out: pTGI (converted)
Method in brief: (§1)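 NCI 60-human-tumor-cell-line panel, with compounds tested over a 5-log dose range. Values are taken from dose-response curves as log10 molar concentrations: GI50 is 50% net growth inhibition, TGI is total growth inhibition, and LC50 is 50% net cell death.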

[2] = system: NCI/ADR-RES; experiment: Growth inhibition of human NCI/ADR-RES cells after 48 hrs by sulforhodamine B assay; conditions: for CC50: read-out: pLC50 (the source's name) (converted); for TGI: read-out: pTGI (converted); method in brief: as §1
[3] = system: UO-31; experiment: Growth inhibition of human UO31 cells after 48 hrs by sulforhodamine B assay; conditions: UO-31, 48 h; for CC50: read-out: pLC50 (the source's name) (converted); for TGI: read-out: pTGI (converted)
Method in brief: (§2)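 Run in the NCI 60-human-tumour-cell-line panel, tested over a 5-log dose range. Dose–response curves gave three values per cell line, each as a log10 molar concentration: GI50 (50% inhibition of net cell growth), TGI (total inhibition of net growth) and LC50 (50% net cell death). The mean graph midpoint is the arithmetic mean over all lines, with insensitive lines entered at the highest concentration tested.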

[4] = system: KM12; experiment: Growth inhibition of human KM12 cells after 48 hrs by sulforhodamine B assay; conditions: KM12, 48 h; for TGI: read-out: pTGI (converted); method in brief: as §1
[5] = system: NCI-H522; experiment: Growth inhibition of human NCI-H522 cells after 48 hrs by sulforhodamine B assay; conditions: NCI-H522, 48 h; for TGI: read-out: pTGI (converted); method in brief: as §1
[6] = system: SN12C; experiment: Growth inhibition of human SN12C cells after 48 hrs by sulforhodamine B assay; conditions: for CC50: read-out: pLC50 (the source's name) (converted); for TGI: read-out: pTGI (converted); method in brief: as §2
[7] = system: A498; experiment: Growth inhibition of human A498 cells after 48 hrs by sulforhodamine B assay; conditions: A498, 48 h; for CC50: read-out: pLC50 (the source's name) (converted); for TGI: read-out: pTGI (converted); method in brief: as §1
[8] = system: OVCAR-5; experiment: Growth inhibition of human OVCAR5 cells after 48 hrs by sulforhodamine B assay; conditions: OVCAR-5, 48 h; for CC50: read-out: pLC50 (the source's name) (converted); for TGI: read-out: pTGI (converted); method in brief: as §1
[9] = system: HOP-62; experiment: Growth inhibition of human HOP62 cells after 48 hrs by sulforhodamine B assay; conditions: HOP-62, 48 h; for TGI: read-out: pTGI (converted); method in brief: as §1
[10] = system: 786-0; experiment: Growth inhibition of human 786-0 cells after 48 hrs by sulforhodamine B assay; conditions: 786-0, 48 h; for CC50: read-out: pLC50 (the source's name) (converted); for TGI: read-out: pTGI (converted); method in brief: as §1
[11] = system: OVCAR-3; experiment: Growth inhibition of human OVCAR-3 cells after 48 hrs by sulforhodamine B assay; conditions: OVCAR-3, 48 h; for CC50: read-out: pLC50 (the source's name) (converted); for TGI: read-out: pTGI (converted); method in brief: as §1
[12] = system: T47D; experiment: Growth inhibition of human T47D cells after 48 hrs by sulforhodamine B assay; conditions: for CC50: read-out: pLC50 (the source's name) (converted); for TGI: read-out: pTGI (converted); method in brief: as §2
[13] = system: NCI-H322M; experiment: Growth inhibition of human NCI-H322M cells after 48 hrs by sulforhodamine B assay; conditions: for TGI: read-out: pTGI (converted); method in brief: as §1
[14] = system: SF-539; experiment: Growth inhibition of human SF539 cells after 48 hrs by sulforhodamine B assay; conditions: SF-539, 48 h; for TGI: read-out: pTGI (converted); method in brief: as §1
[15] = system: LOX IMVI; experiment: Growth inhibition of human LOXIMVI cells after 48 hrs by sulforhodamine B assay; method in brief: as §1
[16] = Growth inhibition of human Hs 578T cells after 48 hrs by sulforhodamine B assay; conditions: for CC50: read-out: pLC50 (the source's name) (converted); for TGI: read-out: pTGI (converted); method in brief: as §1
[17] = system: SK-MEL-2; experiment: Growth inhibition of human SK-MEL-2 cells after 48 hrs by sulforhodamine B assay; conditions: SK-MEL-2, 48 h; for CC50: read-out: pLC50 (the source's name) (converted); for TGI: read-out: pTGI (converted); method in brief: as §1
[18] = system: Malme-3M; experiment: Growth inhibition of human MALME-3M cells after 48 hrs by sulforhodamine B assay; conditions: for CC50: read-out: pLC50 (the source's name) (converted); for TGI: read-out: pTGI (converted); method in brief: as §1
[19] = system: CCRF-CEM; experiment: Growth inhibition of human CCRF-CEM cells after 48 hrs by sulforhodamine B assay; conditions: for TGI: read-out: pTGI (converted); method in brief: as §1
[20] = system: MOLT-4; experiment: Growth inhibition of human MOLT4 cells after 48 hrs by sulforhodamine B assay; conditions: MOLT-4, 48 h; for TGI: read-out: pTGI (converted); method in brief: as §1
[21] = system: CAKI-1; experiment: Growth inhibition of human Caki1 cells after 48 hrs by sulforhodamine B assay; conditions: CAKI-1, 48 h; for CC50: read-out: pLC50 (the source's name) (converted); for TGI: read-out: pTGI (converted); method in brief: as §1
[22] = system: HL-60(TB); experiment: Growth inhibition of human HL-60(TB) cells after 48 hrs by sulforhodamine B assay; conditions: HL-60, 48 h; for TGI: read-out: pTGI (converted)
Method in brief: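 Tested only on compounds active in a three-line prescreen, in the NCI 60-human-tumour-cell-line panel over a 5-log dose range. Values come from dose–response curves as log10 molar GI50, the concentration inhibiting 50% net cell growth. Log10 TGI (total growth inhibition) and log10 LC50 (50% net cell death) were derived too. Mean graph midpoints include insensitive lines at the highest concentration tested.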

[23] = system: HCT-15; experiment: Growth inhibition of human HCT15 cells after 48 hrs by sulforhodamine B assay; conditions: HCT-15, 48 h; method in brief: as §1
[24] = system: SR; experiment: Growth inhibition of human SR cells after 48 hrs by sulforhodamine B assay; method in brief: as §2
[25] = system: EKVX; experiment: Growth inhibition of human EKVX cells after 48 hrs by sulforhodamine B assay; method in brief: as §1

In the case of `COc1ccc(Sc2nc3cc(N)cc(N)c3nc2-c2ccccc2)cc1`, the GI50 [1] is reported as 9.77 µM, the LC50 [1] is reported as > 100 µM and the TGI [1] is reported as > 100 µM. For the same molecule, the GI50 [2] was > 100 µM, the CC50 [2] was > 100 µM and the TGI [2] was > 100 µM. The GI50 [3] was 4.17 µM, the CC50 [3] was > 100 µM and the TGI [3] was > 100 µM. The GI50 [4] was 28.2 µM, the LC50 (50% net cell kill) [4] was > 100 µM and the TGI [4] was > 100 µM. The GI50 [5] was 3.24 µM, the LC50 [5] was > 100 µM and the TGI [5] was > 100 µM. It also gave a GI50 [6] of 6.03 µM, a CC50 [6] of 87.1 µM and a TGI [6] of 24 µM. It also gave a GI50 [7] of 17.4 µM, a CC50 [7] of 60.3 µM and a TGI [7] of 32.4 µM. The GI50 [8] was > 100 µM, the CC50 [8] was > 100 µM and the TGI [8] was > 100 µM. The GI50 [9] was > 100 µM, the LC50 [9] was > 100 µM and the TGI [9] was > 100 µM. The GI50 [10] was 13.2 µM, the CC50 [10] was 70.8 µM and the TGI [10] was 30.2 µM. For the same molecule, the CC50 [11] was > 100 µM, the TGI [11] was > 100 µM and the GI50 [12] was > 100 µM. The CC50 [12] was > 100 µM, the TGI [12] was > 100 µM and the GI50 [13] was 35.5 µM. For the same molecule, the LC50 [13] was > 100 µM, the TGI [13] was > 100 µM and the GI50 [14] was 10 µM. For the same molecule, the LC50 [14] was > 100 µM, the TGI [14] was > 100 µM and the GI50 [15] was 51.3 µM. The LC50 [15] was > 100 µM, the TGI ([15]; read-out: pTGI (converted)) was > 100 µM and the GI50 [16] was > 100 µM. The CC50 [16] was > 100 µM, the TGI [16] was > 100 µM and the CC50 [17] was > 100 µM. For the same molecule, the TGI [17] was > 100 µM, the GI50 [18] was 33.1 µM and the CC50 [18] was > 100 µM. For the same molecule, the TGI [18] was 95.5 µM, the GI50 [19] was 2.29 µM and the LC50 [19] was > 100 µM. The TGI [19] was 8.32 µM, the GI50 [20] was 4.17 µM and the LC50 [20] was > 100 µM. For the same molecule, the TGI [20] was > 100 µM, the GI50 [21] was 13.2 µM and the CC50 [21] was > 100 µM. For the same molecule, the TGI [21] was 52.5 µM, the GI50 [22] was 4.27 µM and the LC50 [22] was > 100 µM. For the same molecule, the TGI [22] was > 100 µM.

With `Nc1cc(N)c2nc(-c3ccccc3)c(NCc3ccc(Cl)c(Cl)c3)nc2c1` the GI50 [1] was 3.09 µM, the LC50 [1] was > 100 µM and the TGI [1] was 17.8 µM. The GI50 [2] was 17.4 µM, the CC50 [2] was > 100 µM and the TGI [2] was 45.7 µM. The GI50 [3] was 4.17 µM, the CC50 [3] was > 100 µM and the TGI [3] was > 100 µM. For the same molecule, the GI50 [4] was 3.39 µM, the LC50 (50% net cell kill) [4] was > 100 µM and the TGI [4] was 21.4 µM. For the same molecule, the GI50 [5] was 2.04 µM, the LC50 [5] was 22.4 µM and the TGI [5] was 4.9 µM. The GI50 [6] was 6.03 µM, the CC50 [6] was 87.1 µM and the TGI [6] was 24 µM. The GI50 [23] was 4.68 µM, the LC50 [23] was > 100 µM and the TGI ([23]; read-out: pTGI (converted)) was > 100 µM. For the same molecule, the GI50 [24] was 1.62 µM, the LC50 (concentration giving 50% net cell death) [24] was > 100 µM and the TGI ([24]; read-out: pTGI (converted)) was 6.03 µM. It also gave a GI50 [7] of 17.4 µM, a CC50 [7] of 60.3 µM and a TGI [7] of 32.4 µM. The GI50 [8] was 24 µM, the CC50 [8] was 69.2 µM and the TGI [8] was 40.7 µM. The GI50 [9] was 15.8 µM, the LC50 [9] was 64.6 µM and the TGI [9] was 31.6 µM. The GI50 [10] was 13.2 µM, the CC50 [10] was 70.8 µM and the TGI [10] was 30.2 µM. For the same molecule, the GI50 [11] was 2.63 µM, the CC50 [11] was 31.6 µM and the TGI [11] was 6.92 µM. For the same molecule, the GI50 [12] was 19.5 µM, the CC50 [12] was > 100 µM and the TGI [12] was 55 µM. It also gave a GI50 [13] of 13.5 µM, an LC50 [13] of 69.2 µM and a TGI [13] of 30.2 µM. For the same molecule, the GI50 [25] was 11 µM, the LC50 (50% net cell kill) [25] was > 100 µM and the TGI ([25]; read-out: pTGI (converted)) was 38.9 µM. It also gave a GI50 [14] of 4.57 µM, an LC50 [14] of 83.2 µM and a TGI [14] of 18.6 µM. The GI50 [15] was 2.14 µM, the GI50 [16] was 5.89 µM and the CC50 [16] was > 100 µM. For the same molecule, the TGI [16] was 46.8 µM, the GI50 [17] was 1.91 µM and the CC50 [17] was 9.55 µM. For the same molecule, the TGI [17] was 4.27 µM, the GI50 [18] was 3.39 µM and the CC50 [18] was 50.1 µM. The TGI [18] was 13.8 µM, the GI50 [19] was 0.132 µM and the LC50 [19] was 17.4 µM. For the same molecule, the TGI [19] was 1.82 µM, the GI50 [20] was 2.09 µM and the LC50 [20] was > 100 µM. For the same molecule, the TGI [20] was > 100 µM, the GI50 [21] was 13.2 µM and the CC50 [21] was > 100 µM. For the same molecule, the TGI [21] was 52.5 µM, the GI50 [22] was 1.82 µM and the LC50 [22] was > 100 µM. It also gave a TGI [22] of 7.94 µM.
